A selection: hits, their analogues and other compounds. The true share with any hit is near 3.1%.
miR122 inh – inhibitors of miR-122 in Huh7 cells; AID 602342; activation (reporter increase), % at 12.5 µM; 0.3% of 340,000 active; Huh7 miR-122 Renilla luciferase sensor, 48 h; neutral wells = 0, positive control = 100;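 active means mean replicate activation score at least 90 and every replicate individually at or above 90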;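 further: higher luciferase means less miR-122 activity so hits act as miR-122 inhibitors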
Env fusion inh – inhibitors of HIV Env-mediated cell fusion. HeLa-JRFL Env/CEM21 cell fusion, luciferase. inhibition, % at 12.3 µM. 1.1% of 360,000 active;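 active means mean replicate inhibition score of at least 50 and every replicate individually at or above 50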;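 further: 0% = plate neutral controls and 100% = maraviroc near 300 nM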
Cneo AK release – Cryptococcus neoformans lysis via adenylate kinase release. C. neoformans lysis, adenylate kinase release luminescence, 4 h; normalised: neutral wells 0, clomiphene wells 100. lysis activity, % at 15 µM. 0.2% of 360,000 active. AID 651654;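 active means mean lysis activity across replicates of at least 80%, whatever share of replicates individually reach that level; inactive means mean lysis activity below 80%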
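Test system: log-phase Cryptococcus neoformans yeast cells; Quantity: yeast cell density of 5 × 10^6 cells/mL; Buffer or medium: YPD; Doses: single compound concentration per well; Timing: 4 h at 37 °C static, read 1 h later; Measured by: AK luminescence; Read-out basis: lysis from increased AK signal; Control set: Clomiphene as positive control.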
GSIS activator – primary screen for activators of insulin secretion dependent on glucose, INS-1E cells, GLuc reporter luminescence; INS-1E GLuc reporter insulin secretion, 2-3 h; activation, % at 16.6 µM; 0.61% of 370,000 active;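 active means lowest replicate activation of at least 40%, so every replicate reaches that level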;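 further: 0% = median of neutral control wells and 100% = median of IBMX positive control wells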
rRNA inh HTS – inhibitors of bacterial rRNA selective over humanized ribosomes. E. coli WT GFP vs humanized-ribosome RFP mutants, fluorescence, 24 h; stronger effect = lower value; DMSO median 0, no signal -100. 1.6% of 350,000 active. GFP signal change (wild-type ribosome), % (test concentration not listed);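 active means significant combined selectivity score with lowered wild-type GFP, culture density cut under 30%, mutant RFP and density less affected; inactive means any of these conditions unmet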
CFTR F508del cor – CFTR F508del correction in bronchial cells; CFBE cells, YFP halide quenching; stimulated with forskolin plus potentiator P3; % fluorescence drop versus neutral controls; activity (quench increase), % at 7.58 µM; 0.36% of 350,000 active;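 active means mean added fluorescence quench of at least 8% versus neutral control, with both replicates also reaching 8%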;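 further: cells transiently co-express mutant CFTR-F508del with the halide-sensitive YFP; corrector assay measuring rescue of mutant channel to the surface after 24 h compound exposure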
Numbers without * were called inactive; u = inconclusive; x = no result given; [ ] = dose if it differs, or a comment.

SMILES	miR122 inh	Env fusion inh	Cneo AK release	GSIS activator	rRNA inh HTS	CFTR F508del cor
C[C@H]1CN([C@@H](C)CO)C(=O)c2ccccc2-c2ccccc2CO[C@H]1CN(C)C(=O)CCC(F)(F)F	x	22[16.7 µM]	-2	15	0	-1
COc1ccc(S(=O)(=O)Nc2ccccc2C)cc1	55	-17	2	x	x	x
CC(C)NC(=O)Nc1ccc2c(c1)C(=O)N([C@H](C)CO)C[C@@H](C)[C@H](CN(C)Cc1ccc(C(F)(F)F)cc1)OCCCC[C@@H](C)O2	-13[16.7 µM]	75*[16.7 µM]	-4	-15	3	-1
CCNc1nc(SCC(=O)Nc2ccc(Cl)c(Cl)c2)nc(N(C)C)n1	-2	18	3	-11	-1	1
COc1ccc(S(=O)(=O)Nc2ccc3c(c2)C(=O)N([C@@H](C)CO)C[C@H](C)[C@@H](CN(C)C)OCCCC[C@H](C)O3)cc1	3[16.7 µM]	0[16.7 µM]	91*	-7	4	-1
CN(CC(=O)NNC(=O)CNC(=O)c1ccccc1F)S(=O)(=O)c1ccc(Cl)cc1	-5	-4	-1	15	4	0
C/C(=N\NC(=O)c1ccc(Cl)cc1)c1cccc(NC(=O)c2cccnc2)c1	-3	-154	-2	12	x	x
CC(=O)Nc1cccc(NC(=O)CSc2ccc(-c3cccnc3)nn2)c1	x	-52	x	9	-26*	0
CC(=O)N1[C@@H]2c3cccc(=O)n3C[C@@H]2[C@@H](CO)[C@@H]1C(=O)NCc1ccccc1	x	x	x	-2	-3	x
N#C[C@@H]1[C@@H](c2ccc(C3=CCCC3)cc2)[C@@H](CO)N1C(=O)NC1CCCC1	x	-24[16.7 µM]	-5	8	-1	-1
Nc1ccc(C(=O)C(=O)c2ccc(N)cc2)cc1	2	5	-4	-6	0	-3
Cn1c(=NC(=O)c2ccccc2[N+](=O)[O-])sc2cc(S(C)(=O)=O)ccc21	-2	-45	x	87*	x	x
O=C(O)C[C@H]1C[C@@H]2c3cc(NC(=O)Nc4ccc(F)cc4)ccc3O[C@@H]2[C@H](CO)O1	-3[16.7 µM]	x	7	2	1	-2
N#Cc1ccc(NC(=O)Nc2ccc(Oc3ccc(NC(=O)Nc4ccc(C#N)cc4)cc3)cc2)cc1	-30	64*	-1	-8	-28*	-4
COC(=O)CSc1nnc(CSc2nc(C)cc(C)n2)n1Cc1ccco1	-3	-36	x	x	x	x
CCCOc1ccccc1C1NC(=O)NC(C)=C1C(=O)OCc1ccccc1 (centres undefined)	-12	x	3	-32	x	x
CCCCCCCCCCCCCCCC[n+]1ccc(C(N)=O)cc1	-8	u	2	15	x	x
CC(C)c1cn(CC[C@H]2CC[C@H](NC(=O)C3CCOCC3)[C@@H](CO)O2)nn1	x	x	x	6	1	-1
Cc1cc(C)c2sc(N(CCN(C)C)C(=O)c3c(F)cccc3F)nc2c1	2	14	1	-44	-37*	1
O=C(C[C@H]1C=C[C@H](NS(=O)(=O)c2ccccc2)[C@H](CO)O1)N1CCc2ccccc2C1	x	x	x	10	0	-3
C[C@H](CO)N1C[C@H](C)[C@@H](CN(C)Cc2ccc(F)cc2)Oc2cc(Br)ccc2S1(=O)=O	6[16.7 µM]	40[16.7 µM]	0	-15	-23	2
CC1CCN(c2ccc(-c3cccc(NC(=O)C(F)(F)F)c3)nn2)CC1	-5	80*	-6	-9	2	-1
Cc1cccc(/C=C2\Sc3ccc(C(=O)N4CCCCC4)cc3N(C)C2=O)c1	-14	18	-1	-5	2	1
COC(=O)c1ccc2c(c1)NC(=O)C(N(CC(C)C)CC(C)C)S2 (centres undefined)	1	1	-1	46*	11	-3
CC(=O)NC(c1ccc(C)cc1)c1cc([N+](=O)[O-])c2cccnc2c1O (centres undefined)	x	48*	x	11	-25*	2
SMILES	miR122 inh	Env fusion inh	Cneo AK release	GSIS activator	rRNA inh HTS	CFTR F508del cor
C[C@H](CO)N1C[C@H](C)[C@@H](CN(C)C(=O)Nc2cccc3ccccc23)Oc2ccc(NS(=O)(=O)c3cccs3)cc2C1=O	-4[16.7 µM]	x	3	10	-2	0
COc1ccc(CCNC(=O)COC(=O)c2cncc(Br)c2)cc1OC	-6	x	0	56*	0	2
O=C(Nc1ccc(O)c(-c2nc3ccccc3o2)c1)C1(c2ccc([N+](=O)[O-])cc2)CCCC1	3	55*	1	11	x	x
C[C@@H]1CCCCO[C@H](CN(C)CC2CCCCC2)[C@H](C)CN([C@@H](C)CO)C(=O)c2cc(NS(=O)(=O)c3cccs3)ccc2O1	-15[16.7 µM]	-24[16.7 µM]	3	18	1	-1
CCNc1nc2c(c(=O)n(C)c(=O)n2C)n1Cc1ccc(Cl)cc1	-12	60*	-2	-11	7	1
CC12CCC(=O)N1C(C(=O)Nc1nc3ccc(S(C)(=O)=O)cc3s1)CS2 (centres undefined)	x	55*	-1	29	10	2
CO[C@H]1CN(C)C(=O)c2ccc(NC(=O)Cc3ccccc3)cc2OC[C@@H](C)N(C(=O)c2ccccc2F)C[C@H]1C	x	-16[16.7 µM]	0	-33	2	-1
C[C@H](CO)N1C[C@H](C)[C@H](CN(C)Cc2ccc(Oc3ccccc3)cc2)Oc2ccc(NC(=O)CCN3CCOCC3)cc2CC1=O	0[16.7 µM]	-1[16.7 µM]	-1	-1	1	0
COc1ccc(NC(=O)C2CCN(c3cc(-c4ccccc4)nc4ncnn34)CC2)cc1OC	x	60*	x	-21	x	x
COc1ccc(-n2c(C)c(C(C)=O)c3cc(OC(C)=O)ccc32)cc1	19	50	3	12	-24*	0
CO[C@@H]1CN(C)C(=O)c2cc(NC(=O)C3CCC3)ccc2OC[C@@H](C)N(C(=O)CN(C)C)C[C@@H]1C	x	x	6	10	1	0
CC(NC(=O)c1cc(S(=O)(=O)N2CCOCC2)ccc1F)c1ccc(-n2ccnc2)cc1 (centres undefined)	-2	41	1	-5	8	11*
C[C@H]1CN([C@@H](C)CO)C(=O)c2cccc(NC(=O)NC3CCCCC3)c2O[C@H]1CN(C)Cc1ccc(C(F)(F)F)cc1	72[16.7 µM]	0[16.7 µM]	-1	-16	-1	0
COc1ccc(NC(=O)Nc2ccc3c(c2)C(=O)N([C@H](C)CO)C[C@H](C)[C@H](CN(C)S(=O)(=O)c2ccc(F)cc2)O3)cc1	-4[16.7 µM]	69*[16.7 µM]	10	-13	-2	1
CC(=O)Oc1c(C)cc(Cl)cc1C(=O)Nc1ccc([N+](=O)[O-])cc1Cl	x	u	x	27	-30	13*
